From ChEMBL document CHEMBL1134558, “Discovery of estrogen sulfotransferase inhibitors from a purine library screen” (J Med Chem, 2001)

Molecular target: T1, Sulfotransferase 1E1 (Mus musculus, UniProt P49891)
T1 sequence (P49891 whole entry): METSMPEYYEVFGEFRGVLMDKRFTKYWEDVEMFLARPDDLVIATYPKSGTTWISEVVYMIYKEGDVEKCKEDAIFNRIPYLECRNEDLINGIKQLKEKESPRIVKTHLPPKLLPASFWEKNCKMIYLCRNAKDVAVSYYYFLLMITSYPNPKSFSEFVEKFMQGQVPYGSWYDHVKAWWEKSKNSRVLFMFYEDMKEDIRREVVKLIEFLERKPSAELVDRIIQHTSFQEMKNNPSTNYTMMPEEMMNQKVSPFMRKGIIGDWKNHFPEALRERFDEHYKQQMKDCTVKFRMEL
Test: Inhibition of estrogen sulfotransferase (EST) in TLC radiolabel transfer assay
Summary of the method: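 Murine EST expressed and purified as an N-terminal GST fusion. Transfer of ³⁵S-sulfate from ³⁵S-PAPS to estrone acceptor; extent of reaction measured by TLC separation and phosphorimaging. IC50 values taken from this radiolabel transfer assay. In the screen each compound was tested at 100 μM, with >70% inhibition scored as a hit.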

IC50	Structure (SMILES)
> 200 µM	Cn1cnc2c(N(CCO)CCO)nc(NCC(N)=O)nc21
35 µM	Cn1cnc2c(NCc3ccc(Cl)cc3)nc(NCC(N)=O)nc21
30 µM	Cn1cnc2c(NCc3ccccc3N)nc(NCC(N)=O)nc21
100 µM	Cn1cnc2c(N(CCO)CCNCCO)nc(NCC(N)=O)nc21
60 µM	Cn1cnc2c(NCc3cc(Cl)cc(Cl)c3)nc(NCC(N)=O)nc21
60 µM	CC(O)CNc1nc(NCC(N)=O)nc2c1ncn2C (configuration not stated)

The remaining lines, values behind:

Structure (SMILES)	IC50
COc1ccc(CNc2nc(N3CCN(C)CC3)nc3c2ncn3C(C)C)cc1	80 µM
O=[N+]([O-])c1ccc(CNc2nc(NCC3CCCCC3)c3ncn(CCO)c3n2)cc1	> 200 µM
CC(C)n1cnc2c(NCc3ccc(N)cc3)nc(NCCCCC(=O)C3CSC(=O)N3)nc21 (configuration not stated)	72 µM
COc1ccc(CNc2nc(N3CCCCCC3)nc3c2ncn3C(C)C)cc1	0.5 µM
COc1ccc(CNc2nc(NCc3ccccc3)nc3c2ncn3CCO)cc1	30 µM
COc1ccc(CNc2nc(N[C@H](CO)CC(C)C)nc3c2ncn3C(C)C)cc1	60 µM
